# Source: ChEMBL document CHEMBL4725263, “Discovery of potential dual-target prodrugs of HIV-1 reverse transcriptase and nucleocapsid protein 7” (Bioorg Med Chem Lett, 2020)
# Key:
# [1] = Cytotoxicity in mock-infected human MT4 assessed as reduction in cell viability incubated for 5 days by MTT assay; assay type: cell-based; details: mock-infected MT4 cells, time 5 day
# Method in brief: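 Mock-infected MT-4 cultures were run alongside the HIV-1 IIIB and RES056 (K103N/Y181C) protection assays and incubated for 5 days. Viability was read by MTT. CC50 is the concentration that cuts viability of the mock-infected cultures by 50%.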
# [2] = Cytotoxicity in human TZM assessed as reduction in cell viability incubated for 5 days by MTT assay; assay type: cell-based; details: TZM cells, time 5 day
# Method in brief: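 Uninfected TZM-bl cells were exposed to compound in parallel with the HIV-1 NL4-3 antiviral assay. CC50 is the concentration that cuts viability by 50%. Each compound was run in at least triplicate, and values were averaged from at least four independent experiments.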
# [3] = (§1) Selectivity index, ratio of CC50 for cytotoxicity in mock-infected human MT4 cells assessed as reduction in cell viability incubated for 5 days by MTT to EC50 for inhibition of reverse transcriptase/nucleocapsid protein 7 in wild type HIV1 3B infected in human MT4 cells assessed as protection against virus-induced cytopathic effect incubated for 5 days by MTT assay; assay type: toxicity, cell-based; details: time 5 day, read-out: Ratio CC50/EC50
# Method in brief: (§2)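 MT-4 cells infected with HIV-1 IIIB (wild type) or RES056 (K103N/Y181C RT double mutant); 5-day incubation; viability by MTT. EC50 is the concentration giving 50% protection against virus-induced cytotoxicity. CC50 is the concentration cutting viability of mock-infected cultures by 50%. SI is CC50/EC50. Fold resistance is EC50 mutant/EC50 wild type.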
# [4] = as §1, with “transcriptase K103N/Y181C double mutant/nucleocapsid” for “transcriptase/nucleocapsid”, “in” for “in wild type”, “RES056” for “3B”; assay type: toxicity, cell-based; details: time 5 day, read-out: Ratio CC50/EC50; method in brief: as §2
# [5] = Inhibition of nucleocapsid protein 7/reverse transcriptase K103N/Y181C double mutant in HIV1 RES056 infected in human MT4 cells assessed as protection against virus-induced cytopathic effect incubated for 5 days by MTT assay; assay type: cell-based; details: Human immunodeficiency virus 1, RES056, MT4, 120 h; method in brief: as §2
# [6] = Inhibition of reverse transcriptase/nucleocapsid protein 7 in wild type HIV1 NL4-3 infected in human TZM-bl cells assessed as protection against virus-induced cytopathic effect incubated for 5 days by MTT assay; assay type: cell-based; details: Human immunodeficiency virus 1, NL4-3, TZM-bl, 120 h
# [7] = Selectivity index, ratio of CC50 for cytotoxicity in human TZM-bl assessed as reduction in cell viability incubated for 5 days by MTT to EC50 for inhibition of reverse transcriptase/nucleocapsid protein 7 in wild type HIV1 NL4-3 infected in human TZM-bl cells assessed as protection against virus-induced cytopathic effect incubated for 5 days by MTT assay; assay type: toxicity, cell-based; details: time 5 day, read-out: Ratio CC50/EC50
# [8] = Inhibition of reverse transcriptase/nucleocapsid protein 7 in wild type HIV1 3B infected in human MT4 cells assessed as protection against virus-induced cytopathic effect incubated for 5 days by MTT assay; assay type: cell-based; details: Human immunodeficiency virus 1, 3B, MT4, 120 h; method in brief: as §2
# [9] = Prodrug conversion in human plasma assessed as enzyme-mediated drug hydrolysis measured after 10 mins at 37 degree C by LC-MS/MS analysis
# [10] = Prodrug conversion in human plasma assessed as […] measured after 10 mins at 37 degree C by LC-MS/MS analysis; assay type: ADME, cell-free
# Method in brief: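 Prodrug incubated in human plasma (pH 7.4 ± 0.1) at 37 °C for 1 h. Remaining prodrug and formed MT and AZT measured by LC-MS/MS, in triplicate at each time point. Decrease in prodrug plotted against MT formed over the first 10 min with a linear fit.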
# [11] = test system: Human immunodeficiency virus 1; assay: Fold resistance, ratio of EC50 for inhibition of reverse transcriptase K103N/Y181C double mutant/nucleocapsid protein 7 in HIV1 RES056 infected in human MT4 cells assessed as protection against virus-induced cytopathic effect incubated for 5 days by MTT assay to EC50 for reverse transcriptase/nucleocapsid protein 7 in wild type HIV1 3B infected in human MT4 cells assessed as protection against virus-induced cytopathic effect incubated for 5 days by MTT assay; assay type: cell-based; details: time 5.0 day; method in brief: as §2
SMILES,CC50 at 120 h [1],CC50 at 120 h [2],selectivity ratio at 120 h [3],selectivity ratio at 120 h [4],EC50 [5],EC50 [6],selectivity ratio at 120 h [7],EC50 [8],Drug metabolism [9],Drug metabolism [10],Ratio EC50 [11]
Cc1cn([C@H]2C[C@H](N=[N+]=[N-])[C@@H](COC(=O)CC(C)CC(=O)OCSc3ccccc3C(=O)NCCC(N)=O)O2)c(=O)[nH]c1=O (stereo partly specified),> 198 µM,> 1.58 µM,–,–,–,–,–,–,–,–,–
Cc1cn([C@H]2C[C@H](N=[N+]=[N-])[C@@H](CO)O2)c(=O)[nH]c1=O [ZIDOVUDINE],> 7.48 µM,> 0.374 µM,> 645,> 6.25,1.2 µM,0.016 µM,> 23.4,0.011 µM,–,–,–
Cc1cn([C@H]2C[C@H](N=[N+]=[N-])[C@@H](COC(=O)CCCCC(=O)OCSc3ccccc3CNCCC(N)=O)O2)c(=O)[nH]c1=O,> 198 µM,> 1.58 µM,> 4660,> 149,1.33 µM,0.308 µM,> 4.76,0.042 µM,100%,Metabolite_Detected,31.6
Cc1cn([C@H]2C[C@H](N=[N+]=[N-])[C@@H](COC(=O)CCC(=O)OCSc3ccccc3C(=O)NCCC(N)=O)O2)c(=O)[nH]c1=O,124 µM,> 1.66 µM,–,–,–,–,–,–,–,–,–
Cc1cn([C@H]2C[C@H](N=[N+]=[N-])[C@@H](COC(=O)CCCC(=O)OCSc3ccccc3C(=O)NCCC(N)=O)O2)c(=O)[nH]c1=O,> 202 µM,> 1.62 µM,–,–,–,–,–,–,–,–,–
NC(=O)CCNC(=O)c1ccccc1S,332 µM,82.5 µM,63,41.9,7.94 µM,2.36 µM,> 34.9,5.26 µM,–,–,1.5
Cc1cn([C@H]2C[C@H](N=[N+]=[N-])[C@@H](COC(=O)CC(C)(C)CC(=O)OCSc3ccccc3C(=O)NCCC(N)=O)O2)c(=O)[nH]c1=O,> 194 µM,> 1.55 µM,–,–,–,–,–,–,–,–,–
